Experimental data as given in ChEMBL document CHEMBL4689842, “EUbOPEN Chemogenomics Library wave 1” (2021).
Where “and” joins values, the source holds several entries; their conditions need not be identical. Identical values can stand only once.

Tested on: Fibroblast
Experiment: Multiplex assay against human fibroblast
Format: toxicity, cell-based
Settings: 10 µM, compound concentration 10 uM
Outline: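 Cells were classed with CellPathfinder machine-learning gating, first as Hoechst high-intensity objects or normal cells, then (normal cells) as healthy, pyknosed or fragmented nuclei, and finally (pyknosed cells) as mitotic or apoptotic. Staining of live cells at seeding used Hoechst33342, BioTracker Green Microtubule Cytoskeleton Dye, MitoTracker Red and Annexin V Alexa Fluor 680, with imaging on a CQ1 microscope at 37°C and 5% CO2 after compound addition. Tubulin, mitochondrial-mass and membrane-permeability phenotypes are per cents of healthy-nucleus cells.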

For `CCn1c(=O)c(-c2ccc(Cl)cc2Cl)cc2cnc(Nc3ccc(N4CCNCC4)c(F)c3)nc21`, the “Population Apoptotic (%)” value (12 h, replicate 1) was 33% and 53% and 60%, the “Population Fragmented Nuclei (%)” value (12 h, replicate 1) was 33% and 37% and 26% and the “Population Healthy Nuclei (%)” value (12 h, replicate 1) was 39% and 46% and 56%. For the same compound, the “Population Hoechst High Intensity Objects (%)” value (12 h, replicate 1) was 69% and 59% and 37%, the “Population Mitochondria Different-Phenotype (%)” value (12 h, replicate 1) was 11% and 6% and 5% and the “Population Mitotic Cells (%)” value (12 h, replicate 1) was 66% and 46% and 39%. The “Population Normal (%)” value (12 h, replicate 1) was 30% and 41% and 62%, the “Population Pyknosed Nuclei (%)” value (12 h, replicate 1) was 27% and 16% and the “Population Fragmented Nuclei (%)” value (12 h, replicate 2) was 44% and 57% and 61%. The “Population Healthy Nuclei (%)” value (12 h, replicate 2) was 18% and 35% and 19%, the “Population Hoechst High Intensity Objects (%)” value (12 h, replicate 2) was 50% and 51% and 70% and the “Population Normal (%)” value (12 h, replicate 2) was 50% and 48% and 29%. For the same compound, the “Total Cell Count” value (12 h, replicate 2) was 206 and 112 and 242, the “Population Apoptotic (%)” value (24 h, replicate 1) was 47% and 66% and 63% and the “Population Fragmented Nuclei (%)” value (24 h, replicate 1) was 40% and 37% and 23%. The “Population Healthy Nuclei (%)” value (24 h, replicate 1) was 32% and 38% and 58%, the “Population Hoechst High Intensity Objects (%)” value (24 h, replicate 1) was 72% and 65% and 42% and the “Population Mitochondria Different-Phenotype (%)” value (24 h, replicate 1) was 14% and 20% and 7%. For the same compound, the “Population Mitotic Cells (%)” value (24 h, replicate 1) was 52% and 33% and 36%, the “Population Normal (%)” value (24 h, replicate 1) was 27% and 34% and 57% and the “Population Pyknosed Nuclei (%)” value (24 h, replicate 1) was 24% and 17%. For the same compound, the “Population Tubulin-Different-Phenotype (%)” value (24 h, replicate 1) was 33% and 32%, the “Total Cell Count” value (24 h, replicate 1) was 236 and 703 and 456 and the “Population Apoptotic (%)” value (24 h, replicate 2) was 100% and 71% and 73%. For the same compound, the “Population Fragmented Nuclei (%)” value (24 h, replicate 2) was 41% and 62% and 53%, the “Population Healthy Nuclei (%)” value (24 h, replicate 2) was 31% and 23% and 24% and the “Population Hoechst High Intensity Objects (%)” value (24 h, replicate 2) was 44% and 54% and 74%. The “Population Normal (%)” value (24 h, replicate 2) was 55% and 45% and 25%, the “Population Pyknosed Nuclei (%)” value (24 h, replicate 2) was 26% and 13% and 22% and the “Total Cell Count” value (24 h, replicate 2) was 225 and 111 and 256. For the same compound, the “Population Apoptotic (%)” value (48 h, replicate 1) was 35%, the “Population Fragmented Nuclei (%)” value (48 h, replicate 1) was 36% and the “Population Healthy Nuclei (%)” value (48 h, replicate 1) was 46%. For the same compound, the “Population Hoechst High Intensity Objects (%)” value (48 h, replicate 1) was 67%, the “Population Membrane Permeable-Phenotype (%)” value (48 h, replicate 1) was 30% and the “Population Mitochondria Different-Phenotype (%)” value (48 h, replicate 1) was 15%. The “Population Mitotic Cells (%)” value (48 h, replicate 1) was 64%, the “Population Normal (%)” value (48 h, replicate 1) was 32% and the “Population Pyknosed Nuclei (%)” value (48 h, replicate 1) was 16%. The “Population Tubulin-Different-Phenotype (%)” value (48 h, replicate 1) was 15%, the “Total Cell Count” value (48 h, replicate 1) was 255 and the “Population Apoptotic (%)” value (48 h, replicate 2) was 71%. For the same compound, the “Population Fragmented Nuclei (%)” value (48 h, replicate 2) was 60%, the “Population Healthy Nuclei (%)” value (48 h, replicate 2) was 31% and the “Population Hoechst High Intensity Objects (%)” value (48 h, replicate 2) was 76%. The “Population Membrane Permeable-Phenotype (%)” value (48 h, replicate 2) was 65%, the “Population Mitochondria Different-Phenotype (%)” value (48 h, replicate 2) was 7% and the “Population Mitotic Cells (%)” value (48 h, replicate 2) was 28%. For the same compound, the “Population Normal (%)” value (48 h, replicate 2) was 23%, the “Population Pyknosed Nuclei (%)” value (48 h, replicate 2) was 8% and the “Total Cell Count” value (48 h, replicate 2) was 348.
